The target in series [1] is T1, Peroxisome proliferator-activated receptor delta (Mus musculus) (UniProt P35396).
T1 sequence (whole entry): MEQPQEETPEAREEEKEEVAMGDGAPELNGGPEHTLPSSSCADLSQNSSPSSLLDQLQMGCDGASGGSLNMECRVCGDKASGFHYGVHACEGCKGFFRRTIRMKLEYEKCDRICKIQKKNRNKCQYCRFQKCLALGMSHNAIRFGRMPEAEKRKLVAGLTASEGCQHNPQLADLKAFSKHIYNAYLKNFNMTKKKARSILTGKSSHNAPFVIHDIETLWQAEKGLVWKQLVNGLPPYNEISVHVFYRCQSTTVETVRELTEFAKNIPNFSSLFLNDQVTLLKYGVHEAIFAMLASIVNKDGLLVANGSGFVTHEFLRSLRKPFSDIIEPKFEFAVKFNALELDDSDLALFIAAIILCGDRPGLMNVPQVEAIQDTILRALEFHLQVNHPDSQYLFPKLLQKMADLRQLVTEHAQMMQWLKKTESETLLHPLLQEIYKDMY
Kind of series: Displacement of fluormone Pan-PPAR Green from mouse recombinant GST-tagged PPARbeta/delta LBD at 1 uM after 60 mins by TR-FRET assay. A digest of the protocol: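 Competitive binding by LanthaScreen TR-FRET: recombinant GST-PPARβ/δ LBD, detected through a terbium-labelled anti-GST antibody, was incubated with Fluormone Pan-PPAR Green. Compound was tested at 1 μM. Read-out is the 520 nm/495 nm emission ratio after terbium excitation, as averages of triplicates ± SD.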

Series [2] deals with T1, Peroxisome proliferator-activated receptor delta (Mus musculus). Kind of series: Antagonist activity at PPARbeta/delta in mouse NIH3T3 cells coexpressing LexA assessed as decrease in L165,041-induced transcriptional activation at 1 uM after 48 hrs by luciferase reporter gene assay relative to control. Format: functional, cell-based. A digest of the protocol:
(§1)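 NIH3T3 cells were transfected with LexA-PPARα, -PPARβ/δ or -PPARγ fusion plasmids plus the 7L-TATAi luciferase reporter. From 4 h post-transfection, cells received inhibitory ligand (1 μM) for 48 h. Agonists followed: GW7647 300 nM (PPARα), L165,041 1 μM (PPARβ/δ) or GW1929 300 nM (PPARγ), or agonist solvent. Induction is luciferase activity with agonist relative to solvent; triplicates with t test.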

For series [3], the target named is T2, Peroxisome proliferator-activated receptor alpha (Mus musculus) (UniProt P23204).
T2 sequence (whole entry): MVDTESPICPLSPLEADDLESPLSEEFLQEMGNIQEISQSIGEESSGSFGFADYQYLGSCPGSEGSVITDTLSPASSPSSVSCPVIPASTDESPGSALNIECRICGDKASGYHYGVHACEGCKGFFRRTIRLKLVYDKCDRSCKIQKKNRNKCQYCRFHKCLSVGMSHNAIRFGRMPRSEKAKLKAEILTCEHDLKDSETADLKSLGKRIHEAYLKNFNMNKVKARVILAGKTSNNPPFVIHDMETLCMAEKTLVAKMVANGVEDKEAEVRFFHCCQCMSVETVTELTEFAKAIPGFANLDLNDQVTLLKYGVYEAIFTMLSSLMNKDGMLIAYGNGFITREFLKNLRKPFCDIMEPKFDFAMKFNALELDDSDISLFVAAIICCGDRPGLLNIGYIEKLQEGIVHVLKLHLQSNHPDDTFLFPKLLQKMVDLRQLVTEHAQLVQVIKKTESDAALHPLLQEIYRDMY
Kind of series: Antagonist activity at PPARalpha in mouse NIH3T3 cells coexpressing LexA assessed as decrease in GW7647-induced transcriptional activation at 1 uM after 48 hrs by luciferase reporter gene assay relative to control. Format: functional, cell-based. A digest of the protocol: as §1
A general note: In a reporter assay the amount or activity of a reporter protein is the signal.

For series [4], the target named is T3, Peroxisome proliferator-activated receptor gamma (Mus musculus) (UniProt P37238).
T3 sequence (whole entry): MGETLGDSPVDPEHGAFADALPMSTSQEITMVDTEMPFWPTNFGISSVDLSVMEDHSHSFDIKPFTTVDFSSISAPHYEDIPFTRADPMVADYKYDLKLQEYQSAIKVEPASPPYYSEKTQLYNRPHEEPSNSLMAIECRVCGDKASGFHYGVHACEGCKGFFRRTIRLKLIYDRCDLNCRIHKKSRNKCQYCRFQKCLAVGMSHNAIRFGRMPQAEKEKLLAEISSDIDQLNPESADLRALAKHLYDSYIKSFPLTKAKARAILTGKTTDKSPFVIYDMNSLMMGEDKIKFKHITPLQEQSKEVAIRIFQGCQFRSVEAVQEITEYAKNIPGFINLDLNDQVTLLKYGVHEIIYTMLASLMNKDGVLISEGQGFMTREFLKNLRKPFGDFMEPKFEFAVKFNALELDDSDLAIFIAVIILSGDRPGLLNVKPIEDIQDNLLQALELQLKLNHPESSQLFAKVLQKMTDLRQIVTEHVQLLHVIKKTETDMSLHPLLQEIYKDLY
As to the kind of experiment: Antagonist activity at PPARgamma in mouse NIH3T3 cells coexpressing LexA assessed as decrease in GW1929-induced transcriptional activation at 1 uM after 48 hrs by luciferase reporter gene assay relative to control. Format: functional, cell-based. The procedure, abridged:
as §1

In series [5] the target is T4, Peroxisome proliferator-activated receptor delta (Mus musculus, UniProt P35396).
T4 sequence (P35396 whole entry): T1 sequence (whole entry)
As to the kind of experiment: Displacement of fluormone Pan-PPAR Green from mouse recombinant GST-tagged PPARbeta/delta LBD after 60 mins by TR-FRET assay. In general terms: TR-FRET usually uses a lanthanide donor and a delayed reading to cut background.

In series [6] the target is T5, Peroxisome proliferator-activated receptor alpha (Homo sapiens) (UniProt Q07869).
T5 sequence (whole entry): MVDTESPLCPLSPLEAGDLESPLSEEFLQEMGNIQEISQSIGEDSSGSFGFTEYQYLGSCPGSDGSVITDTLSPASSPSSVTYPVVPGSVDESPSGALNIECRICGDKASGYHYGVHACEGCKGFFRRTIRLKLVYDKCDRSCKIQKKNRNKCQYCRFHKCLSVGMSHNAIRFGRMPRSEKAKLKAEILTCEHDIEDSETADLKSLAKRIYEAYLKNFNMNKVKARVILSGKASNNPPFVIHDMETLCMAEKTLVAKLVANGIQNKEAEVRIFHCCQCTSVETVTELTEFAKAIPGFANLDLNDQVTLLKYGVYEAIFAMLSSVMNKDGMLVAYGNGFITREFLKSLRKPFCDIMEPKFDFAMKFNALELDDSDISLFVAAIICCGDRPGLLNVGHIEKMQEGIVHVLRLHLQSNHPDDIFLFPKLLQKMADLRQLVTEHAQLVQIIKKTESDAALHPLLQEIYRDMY
Kind of series: Displacement of fluormone Pan-PPAR Green from PPARalpha at 100 to 1000 nM after 60 mins by TR-FRET assay.

Series [7] in a line: Half life in CD1 mouse plasma at 1 mg/kg, iv. It counts as ADME, organism-based. On the set-up: dose 1 mg/kg, route intravenous. The procedure, abridged: (§2)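 Male CD-1 mice dosed iv by tail vein (1 mg/kg) or po by gastric gavage (5 mg/kg). Vehicle was DMSO/Solutol HS 15/PBS pH 7.4 (5/5/90, v/v/v). Blood was taken at eight time points from 10 min to 12 h, by parallel sampling of three mice per point. Plasma was acetonitrile-precipitated and analysed by HPLC-MS/MS, and basic PK parameters were derived.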

Series [8] is described as follows: Clearance in CD1 mouse at 1 mg/kg, iv. It counts as ADME, organism-based. More on the design: dose 1 mg/kg, route intravenous. Conditions: in vivo. The procedure, abridged:
as §2

Series [9] in a line: Volume of distribution at steady state in CD1 mouse at 1 mg/kg, iv. Format: ADME, organism-based. On the set-up: dose 1 mg/kg, route intravenous. Conditions: in vivo, read-out: Vdss. A digest of the protocol: as §2

The text below walks through data of ChEMBL document CHEMBL2029317, “(Z)-2-(2-bromophenyl)-3-{[4-(1-methyl-piperazine)amino]phenyl}acrylonitrile (DG172): an orally bioavailable PPARβ/δ-selective ligand with inverse agonistic properties” (J Med Chem, 2012).

pIC50: −log10 of the molar value. Calls of active or inactive are those of the source. The calls are words filed in the database; no cut-off is given here.

Consider `CN1CCN(c2ccc(/C=C(\C#N)c3ccccc3Br)cc2)CC1`, for which the outcome in series [1] and in series [2] was Active. The outcome in [3], in [4] and in [6] was inactive. The pIC50 (as a rule, the negative decadic logarithm of the IC50, by convention in mol/L) in series [5] is 7.57. In addition, the half-life (commonly how long it takes for the measured level to halve) in series [7] worked out at 1.27 h. For the same compound, the clearance (commonly a measure of how efficiently the substance is removed, as volume per time) in series [8] came to 121 mL/min/kg. The Vd in [9] came to 12.5 L/kg.

Take `CN(C)c1ccc(/C=C(\C#N)c2ccccc2Cl)cc1`: the outcome in series [1] and in series [2] was Active. Moreover, the result in series [3], in series [4] and in series [6] was inactive. For the same compound, the pIC50 in [5] was 6.74. Moreover, the half-life in series [7] turned out to be 1.27 h. In addition, the clearance in series [8] came out at 176 mL/min/kg. The Vd in [9] came to 6.2 L/kg.
